≈ marks a conversion by molar mass, not a printed value. Calls of active or inactive are those of the source. The rule behind the calls is not given here.
Columns and labels:
Type in all cases: functional
Bacillus subtilis [1] = test: Antimicrobial activity against Bacillus subtilis 2250 at 35 degC after 18 to 24 hrs by NCCLS method based antimicrobial assay; conditions: for MBC: read-out: MBC99.9
Pseudomonas aeruginosa [2] = test: Antimicrobial activity against Pseudomonas aeruginosa 2036 at 35 degC after 18 to 24 hrs by NCCLS method based antimicrobial assay
Aspergillus niger [3] = test: Antimicrobial activity against Aspergillus niger 545 at 35 degC after 48 hrs by CLSI method based antimicrobial assay; conditions: Aspergillus niger, 545, 48 h; for MFC: read-out: MFC99.9
How it was run: (§1)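 Broth microdilution following CLSI guidelines over 256 to 1 µg/mL. MIC90 is the lowest concentration completely inhibiting growth. For MFC, 0.1 mL from each tube spread on agar and CFU counted after 48 h at 35 °C; MFC is lowest concentration killing 99.9% of inoculum. MFC/MIC ratio calculated: […], ≤4 as fungicidal.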

Candida albicans [4] = test: Antimicrobial activity against Candida albicans 3471 at 35 degC after 48 hrs by CLSI method based antimicrobial assay; conditions: Candida albicans, 3471, 48 h; for MFC: read-out: MFC99.9; how it was run: as §1
Aspergillus niger [5] = test: Ratio of MFC99.9 to MIC90 for Aspergillus niger 545 at 35 degC after 48 hrs by CLSI method based antimicrobial assay; how it was run: as §1
Candida albicans [6] = test: Ratio of MFC99.9 to MIC90 for Candida albicans 3471 at 35 degC after 48 hrs by CLSI method based antimicrobial assay; how it was run: as §1
Staphylococcus aureus [7] = test: Antimicrobial activity against Staphylococcus aureus 2079 at 128 ug/disc at 35 degC after 24 hrs by agar-well diffusion assay; conditions: for zone of inhibition at 128 µg/disc: Staphylococcus aureus, 2079, 24 h, read-out: DIZ
How it was run: (§2)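 Agar-well diffusion: 24 h bacterial cultures adjusted to 0.5 McFarland (1.5 × 10⁸ CFU/mL) and mixed into molten Mueller-Hinton agar before pouring. 6 mm wells punched and each filled with 50 µL of compound stock or control. Plates incubated 35 °C for 24 h. Zone of growth inhibition diameter measured with vernier caliper.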

Escherichia coli [8] = test: Antimicrobial activity against Escherichia coli 2109 at 128 ug/disc at 35 degC after 24 hrs by agar-well diffusion assay; how it was run: as §2
Bacillus subtilis [9] = test: Antimicrobial activity against Bacillus subtilis 2250 at 128 ug/disc at 35 degC after 24 hrs by agar-well diffusion assay; conditions: for zone of inhibition at 128 µg/disc: Bacillus subtilis, 2250, 24 h, read-out: DIZ; how it was run: as §2
Pseudomonas aeruginosa [10] = test: Antimicrobial activity against Pseudomonas aeruginosa 2036 at 128 ug/disc at 35 degC after 24 hrs by agar-well diffusion assay; how it was run: as §2
Aspergillus niger [11] = test: Antimicrobial activity against Aspergillus niger 545 at 128 ug/disc at 37 degC after 24 to 72 hrs by agar-well diffusion assay; conditions: read-out: DIZ
How it was run: (§3)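 Potato dextrose agar base plates overlaid with seeded agar cooled to 40 °C and inoculated with spores from 10-day cultures, final 1 × 10⁶ spores/mL. Compounds dissolved in DMSO at 128 µg/mL and applied on 6 mm filter-paper discs placed on chilled seeded medium. Nystatin positive control, DMSO negative control. Incubation 24–72 h at 37 °C. Inhibition zone diameter read by vernier caliper.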

Candida albicans [12] = test: Antimicrobial activity against Candida albicans 3471 at 128 ug/disc at 37 degC after 24 to 72 hrs by agar-well diffusion assay; conditions: read-out: DIZ; how it was run: as §3
Staphylococcus aureus [13] = test: Antimicrobial activity against Staphylococcus aureus 2079 at 35 degC after 18 to 24 hrs by NCCLS method based antimicrobial assay; conditions: for MBC: read-out: MBC99.9
Escherichia coli [14] = test: Antimicrobial activity against Escherichia coli 2109 at 35 degC after 18 to 24 hrs by NCCLS method based antimicrobial assay

MIC (Bacillus subtilis [1]) | MIC (Pseudomonas aeruginosa [2]) | MIC (Aspergillus niger [3]) [µg/mL] | MIC (Candida albicans [4]) [µg/mL] | MIC (Staphylococcus aureus [13]) | MIC (Escherichia coli [14]) | SMILES | MBC (Bacillus subtilis [1]) [µg/mL] | MBC99.9 (Pseudomonas aeruginosa [2]) | MFC (Aspergillus niger [3]) [µg/mL] | MFC (Candida albicans [4]) [µg/mL] | Ratio (Aspergillus niger [5]) | Ratio (Candida albicans [6]) | diameter of the inhibition zone (DIZ) (Staphylococcus aureus [7]) | diameter of the inhibition zone (DIZ) (Escherichia coli [8]) | zone of inhibition at 128 µg/disc (Bacillus subtilis [9]) [mm] | diameter of the inhibition zone (DIZ) (Pseudomonas aeruginosa [10]) | zone of inhibition at 128 µg/disc (Aspergillus niger [11]) [mm] | zone of inhibition at 128 µg/disc (Candida albicans [12]) [mm] | MBC99.9 (Staphylococcus aureus [13]) | MBC99.9 (Escherichia coli [14]) | also measured
128 µg/mL (≈ 270 µM) | inactive | 32 (≈ 67.6 µM) | 32 (≈ 67.6 µM) | inactive | inactive | O=[N+]([O-])c1ccc(-c2csc(N/N=C(/Cn3nnc4ccccc43)c3ccc(F)cc3)n2)cc1 | 256 (≈ 541 µM) | inactive | 128 (≈ 270 µM) | 64 (≈ 135 µM) | 4 | 2 | inactive | inactive | 14.9 | inactive | 16.2 | 18.7 | inactive | inactive | 
inactive | inactive | 32 (≈ 56.7 µM) | 32 (≈ 56.7 µM) | 32 µg/mL (≈ 56.7 µM) | inactive | Fc1ccc(-c2csc(N/N=C(/Cn3nnc4ccccc43)c3cc(C(F)(F)F)cc(C(F)(F)F)c3)n2)cc1 |  | inactive | 64 (≈ 113 µM) | 128 (≈ 227 µM) | 2 | 4 |  | inactive |  | inactive | 16.8 | 18.4 |  | inactive | MBC99.9 (Bacillus subtilis [1]): inactive; zone of inhibition at 128 µg/disc (Staphylococcus aureus [7]): 24.3 mm; diameter of the inhibition zone (DIZ) (Bacillus subtilis [9]): inactive; MBC (Staphylococcus aureus [13]): 64 µg/mL (≈ 113 µM)
128 µg/mL (≈ 244 µM) | inactive | 64 (≈ 122 µM) | 32 (≈ 61.1 µM) | inactive | inactive | Clc1ccc(/C(Cn2nnc3ccccc32)=N\Nc2nc(-c3ccc(Br)cc3)cs2)cc1 | 256 (≈ 489 µM) | inactive | 64 (≈ 122 µM) | 128 (≈ 244 µM) | 1 | 4 | inactive | inactive | 13.8 | inactive | 15.2 | 18 | inactive | inactive | 
inactive | 32 µg/mL (≈ 67.6 µM) | 32 (≈ 67.6 µM) | 128 (≈ 270 µM) | 32 µg/mL (≈ 67.6 µM) | inactive | O=[N+]([O-])c1ccc(/C(Cn2nnc3ccccc32)=N\Nc2nc(-c3ccc(F)cc3)cs2)cc1 |  |  | 64 (≈ 135 µM) | 256 (≈ 541 µM) | 2 | 2 |  | inactive |  |  | 17.8 | 12.2 |  | inactive | MBC99.9 (Bacillus subtilis [1]): inactive; MBC (Pseudomonas aeruginosa [2]; read-out: MBC99.9): 32 µg/mL (≈ 67.6 µM); zone of inhibition at 128 µg/disc (Staphylococcus aureus [7]): 26.5 mm; diameter of the inhibition zone (DIZ) (Bacillus subtilis [9]): inactive; zone of inhibition at 128 µg/disc (Pseudomonas aeruginosa [10]; Pseudomonas aeruginosa, 2036, 24 h, read-out: DIZ): 20.7 mm; MBC (Staphylococcus aureus [13]): 64 µg/mL (≈ 135 µM)
